According to ChEMBL document CHEMBL1122619, “Synthesis and antiarrhythmic and parasympatholytic properties of substituted phenols. 2. Amides” (J Med Chem, 1984):
Active and inactive are the calls of the source. No cut-off for these calls is given here.

Tests used:
Canis familiaris [1] = test: Evaluated for ouabain-induced arrhythmia in anesthetized adult male mongrel dogs. Administered intravenously.; format: functional, Canis lupus familiaris
How it was run: (§1)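 Adult male mongrel dogs (10–17 kg) anesthetized with pentobarbital (30 mg/kg iv) and intubated with spontaneous respiration. ECG lead II recorded. Ouabain given iv as boluses: 40 μg/kg, then 20 μg/kg at 30 min, then 10 μg/kg every 15 min until a stable ventricular arrhythmia (>95% ectopic ventricular complexes). Test drug given iv, doses calculated as free base.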

Cavia porcellus [2] = species: Cavia porcellus; test: Parasympatholytic activity was assessed from the ability to inhibit electrically stimulated contraction of isolated guinea pig ileum at 4 mg/L of base; format: functional
How it was run: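 Electrically stimulated isolated guinea pig ileum, in which tension arises from stimulated acetylcholine release from postganglionic parasympathetic nerve terminals. After about 60 min equilibration, contractile tension was measured just before and during the steady-state response to test drug at 4 mg/L, calculated as free base.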

Cavia porcellus [3] = species: Cavia porcellus; test: Anticholinergic activity is assessed in guinea pig ileum at 30 uM; format: functional, organism-based; conditions: read-out: pA2 (converted)
How it was run: (§2)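 Isolated guinea pig ileum contracted with methacholine. Tissue washed between increasing methacholine concentrations. A single antagonist dose was given 15 min before each methacholine concentration. Methacholine EC50 (50% of maximal response) was found per muscle with and without antagonist. pA2 = −log KB, where KB = [antagonist]/((EC50 with/EC50 without) − 1). Doses calculated as free base.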

Canis familiaris [4] = test: Compound was evaluated for ouabain-induced arrhythmia in anesthetized adult male mongrel dogs. Both ouabain and compound are administered intravenously; NA means not effective; format: functional, organism-based; conditions: Canis lupus familiaris; how it was run: as §1
Cavia porcellus [5] = species: Cavia porcellus; test: Anticholinergic activity is assessed in guinea pig ileum at 30 uM; conditions: read-out: pA2 (converted)
Cavia porcellus [6] = species: Cavia porcellus; test: Anticholinergic activity is assessed in guinea pig ileum at 50 uM; format: functional; conditions: read-out: pA2 (converted); how it was run: as §2
Canis familiaris [7] = test: Compound was evaluated for ouabain-induced arrhythmia in anesthetized adult male mongrel dogs. Both ouabain and compound are administered intravenously; NA = inactive up to 30 mg/kg; format: functional, organism-based; design: dose 30 mg/kg; conditions: Canis lupus familiaris; how it was run: as §1
Cavia porcellus [8] = species: Cavia porcellus; test: Anticholinergic activity is assessed in guinea pig ileum at 10 uM; format: functional; conditions: read-out: pA2 (converted); how it was run: as §2

O=C(Nc1cc(CN2CCCC2)c(O)c(CN2CCCC2)c1)c1ccc(Cl)cc1
Dose (Canis familiaris [1]): 1.5 mg/kg
Inhibition (Cavia porcellus [2]): 49%

Cl.Cl.O=C(Nc1cc(CN2CCCC2)c(O)c(CN2CCCC2)c1)c1cccc(Cl)c1
Dose (Canis familiaris [1]): 3.8 mg/kg
Inhibition (Cavia porcellus [2]): 37%

Cl.Cl.O=C(NCc1cc(CN2CCCC2)c(O)c(CN2CCCC2)c1)c1cccc(C(F)(F)F)c1
Dose (Canis familiaris [1]): 5.5 mg/kg
Inhibition (Cavia porcellus [2]): 72%

Cc1ccc(C(=O)Nc2cc(CN3CCCC3)c(O)c(CN3CCCC3)c2)s1
Dose (Canis familiaris [1]): 4.3 mg/kg

Cl.Cl.O=C(NCc1cc(CN2CCCC2)c(O)c(CN2CCCC2)c1)c1ccccc1C(F)(F)F
Dose (Canis familiaris [1]): 1.9 mg/kg
Inhibition (Cavia porcellus [2]): 8%

Cl.Cl.O=C(NCc1cc(CN2CCCC2)c(O)c(CN2CCCC2)c1)c1ccc(Cl)cc1
Dose (Canis familiaris [1]): 3.7 mg/kg
Inhibition (Cavia porcellus [2]): 56%

Cl.Cl.O=C(NCc1cc(CN2CCCC2)c(O)c(CN2CCCC2)c1)c1cccc(Cl)c1
Dose (Canis familiaris [1]): 9 mg/kg
Inhibition (Cavia porcellus [2]): 78%

O=C(Nc1cc(CN2CCCC2)c(O)c(CN2CCCC2)c1)c1cccs1
Kb (Cavia porcellus [3]): 15.8 µM
Dose (Canis familiaris [1]): 2 mg/kg
Inhibition (Cavia porcellus [2]): 44%

Cc1cccc(C(=O)Nc2cc(CN3CCCC3)c(O)c(CN3CCCC3)c2)c1.Cl.Cl
Dose (Canis familiaris [1]): 5.2 mg/kg
Inhibition (Cavia porcellus [2]): 32%

Nc1ccc(C(=O)Nc2cc(CN3CCCC3)c(O)c(CN3CCCC3)c2)cc1
Dose (Canis familiaris [1]): 4.5 mg/kg
Inhibition (Cavia porcellus [2]): 0%

Cc1ccc(C(=O)Nc2cc(CN3CCCC3)c(O)c(CN3CCCC3)c2)cc1
Dose (Canis familiaris [1]): 3 mg/kg
Inhibition (Cavia porcellus [2]): 22%

O=C(Cc1cccs1)Nc1cc(CN2CCCC2)c(O)c(CN2CCCC2)c1
Inhibition (Cavia porcellus [2]): 13%
DOSE (Canis familiaris [4]): Not effective

CC(C)N(CCC(C(N)=O)(c1ccccc1)c1ccccn1)C(C)C (stereo not given) [DISOPYRAMIDE]
Dose (Canis familiaris [1]): 4.4 mg/kg
Inhibition (Cavia porcellus [2]): 81%
Kb (Cavia porcellus [5]): 0.363 µM

Cl.Cl.O=C(Nc1cc(CN2CCCC2)c(O)c(CN2CCCC2)c1)c1ccc(Cl)cc1Cl
Inhibition (Cavia porcellus [2]): 11%
DOSE (Canis familiaris [4]): Not effective

Cl.Cl.O=C(NCc1cc(CN2CCCC2)c(O)c(CN2CCCC2)c1)c1ccccc1Cl
Dose (Canis familiaris [1]): 2.5 mg/kg
Kb (Cavia porcellus [6]): 12 µM
Inhibition (Cavia porcellus [2]): 19%

Cl.Cl.O=C(Nc1cc(CN2CCCC2)c(O)c(CN2CCCC2)c1)c1ccccc1C(F)(F)F
Dose (Canis familiaris [1]): 6.5 mg/kg
Kb (Cavia porcellus [6]): 17.4 µM
Inhibition (Cavia porcellus [2]): 0%

O=C(Nc1cc(CN2CCCC2)c(O)c(CN2CCCC2)c1)c1ccc(C(F)(F)F)cc1
Dose (Canis familiaris [1]): 5.3 mg/kg
Inhibition (Cavia porcellus [2]): 42%

Oc1c(CN2CCCC2)cc(Nc2ncnc3ccccc23)cc1CN1CCCC1 [CHANGROLIN]
Dose (Canis familiaris [1]): 5.5 mg/kg
Inhibition (Cavia porcellus [2]): 43%

COc1ccc(C(=O)Nc2cc(CN3CCCC3)c(O)c(CN3CCCC3)c2)cc1
Dose (Canis familiaris [1]): 7.3 mg/kg
Inhibition (Cavia porcellus [2]): 24%

O=C(Nc1cc(CN2CCCC2)c(O)c(CN2CCCC2)c1)c1ccccc1
Dose (Canis familiaris [1]): 3.4 mg/kg
Inhibition (Cavia porcellus [2]): 30%
Kb (Cavia porcellus [5]): 10 µM

O=C(Nc1cc(CN2CCCC2)c(O)c(CN2CCCC2)c1)c1ccccc1Cl
Dose (Canis familiaris [1]): 5 mg/kg
Kb (Cavia porcellus [6]): 7.59 µM
Inhibition (Cavia porcellus [2]): 0%

Cl.O=C(Nc1cc(CN2CCCC2)c(O)c(CN2CCCC2)c1)c1cccc(C(F)(F)F)c1
Dose (Canis familiaris [1]): 2.3 mg/kg
Inhibition (Cavia porcellus [2]): 62%

Cl.Cl.O=C(NCc1cc(CN2CCCC2)c(O)c(CN2CCCC2)c1)c1ccc(C(F)(F)F)cc1
Dose (Canis familiaris [1]): 4.5 mg/kg
Inhibition (Cavia porcellus [2]): 50%

O=C(Nc1cc(CN2CCCC2)c(O)c(CN2CCCC2)c1)c1cc(Br)sc1Br
Dose (Canis familiaris [1]): 4.3 mg/kg

COc1cc(C(=O)Nc2cc(CN3CCCC3)c(O)c(CN3CCCC3)c2)cc(OC)c1OC.Cl.Cl
DOSE (Canis familiaris [7]): inactive
Inhibition (Cavia porcellus [2]): 6%

O=C(NCc1cc(CN2CCCC2)c(O)c(CN2CCCC2)c1)c1ccccc1
Dose (Canis familiaris [1]): 3 mg/kg
Inhibition (Cavia porcellus [2]): 34%

Cc1ccccc1C(=O)Nc1cc(CN2CCCC2)c(O)c(CN2CCCC2)c1.Cl.Cl
Kb (Cavia porcellus [3]): 19.5 µM
Dose (Canis familiaris [1]): 2.7 mg/kg
Inhibition (Cavia porcellus [2]): 9%

Cc1cccc(C)c1C(=O)Nc1cc(CN2CCCC2)c(O)c(CN2CCCC2)c1.Cl.Cl
Dose (Canis familiaris [1]): 3.2 mg/kg
Kb (Cavia porcellus [6]): 5.5 µM
Inhibition (Cavia porcellus [2]): 15%

O=C(Nc1cc(CN2CCCC2)c(O)c(CN2CCCC2)c1)c1ccc([N+](=O)[O-])cc1
Dose (Canis familiaris [1]): 11 mg/kg
Inhibition (Cavia porcellus [2]): 24%

Cl.Cl.O=C(Nc1cc(CN2CCCC2)c(O)c(CN2CCCC2)c1)c1c(Cl)cccc1Cl
Dose (Canis familiaris [1]): 4.6 mg/kg
Kb (Cavia porcellus [6]): 4.68 µM
Inhibition (Cavia porcellus [2]): 14%

COc1ccccc1C(=O)Nc1cc(CN2CCCC2)c(O)c(CN2CCCC2)c1.Cl.Cl
Dose (Canis familiaris [1]): 3 mg/kg
Inhibition (Cavia porcellus [2]): 31%

Cc1ccsc1C(=O)Nc1cc(CN2CCCC2)c(O)c(CN2CCCC2)c1
Dose (Canis familiaris [1]): 1.6 mg/kg

C=C[C@H]1CN2CC[C@H]1C[C@@H]2[C@@H](O)c1ccnc2ccc(OC)cc12 [QUINIDINE]
Kb (Cavia porcellus [8]): 1 µM
Dose (Canis familiaris [1]): 10.5 mg/kg
Inhibition (Cavia porcellus [2]): 62%

CCN(CC)CCNC(=O)c1ccc(N)cc1 [PROCAINAMIDE]
Dose (Canis familiaris [1]): 29 mg/kg
Inhibition (Cavia porcellus [2]): 0%
